# Assay outcomes: PubChem, several laboratories
# Most compounds without a hit are left out; they make up all but 1.1% or so of the library.
# DAGLB inh – diacylglycerol lipase beta (human) inhibition. Q8NCG7. HEK293T DAGLB membrane lysate, EnzChek fluorogenic substrate. inhibition, % at 5.17 µM. 0.059% of 340,000 active. AID 504411; in the data active = inhibition above about 34%
# HCV core dimer – HCV core protein dimerization inhibition; TR-FRET GST/Flag-core106 dimerization, 1536-well; inhibition, % at 5 µM; 0.33% of 300,000 active; AID 1899;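 active = inhibition above the mean of all tested compounds plus 3 SD, set per screening campaign, cut at about 45% in these data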
#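 Assay system: Tagged HCV core106 pair (GST and Flag) | Buffer or medium: KF-containing HEPES buffer, pH 7.45, DTT, CHAPS, BSA | Also added: Eu donor and XL665 acceptor anti-tag antibodies | Dosing: One concentration, 5 µM, in 0.5% DMSO | Timing: 4 h at 22.5 °C | Technique: TR-FRET 671 and 617 nm emission | Repeats: Singlicate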
# NR2E3 ag-1 – agonists of human nuclear receptor NR2E3 | 0.12% of 320,000 active | Q9Y5X4 | AID 2300 | inhibition of corepressor binding, % at 4.78 µM | GST-NR2E3/biotin-RetCOR TR-FRET, 1536-well;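 active = percent inhibition above the cutoff of mean plus 3 SD of all tested compounds, set per screening campaign, cut at about 20% in these data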
# Target sequence (Q9Y5X4 whole entry, looked up): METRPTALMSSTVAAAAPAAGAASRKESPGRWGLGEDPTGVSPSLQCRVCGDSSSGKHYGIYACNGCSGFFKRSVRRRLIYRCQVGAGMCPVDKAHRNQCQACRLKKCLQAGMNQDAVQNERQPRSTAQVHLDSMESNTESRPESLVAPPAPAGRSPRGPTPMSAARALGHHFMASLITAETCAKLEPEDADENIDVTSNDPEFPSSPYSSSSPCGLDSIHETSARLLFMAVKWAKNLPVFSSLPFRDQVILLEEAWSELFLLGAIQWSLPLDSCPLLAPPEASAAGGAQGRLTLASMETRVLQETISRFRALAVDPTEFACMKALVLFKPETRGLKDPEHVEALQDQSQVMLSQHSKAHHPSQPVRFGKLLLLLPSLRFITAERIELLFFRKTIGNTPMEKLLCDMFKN
#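 System: GST-NR2E3 and biotin-RetCOR proteins; probe or stimulus: 7 nM biotin-RetCOR; doses: compound at 4.8 µM, single dose; schedule: Compound–protein incubation for 5 h at 4 °C; detection: time-resolved FRET; read-out: percent inhibition; controls: biotin wells as high control, 0.6% DMSO wells as low control; format: 1536-well plates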
# NR2E3 ag-2 – agonists of human NR2E3 nuclear receptor | Q9Y5X4 | CHO-S Gal4-NCOR/VP16-NR2E3 two-hybrid, luciferase | inhibition of corepressor binding, % at 3.98 µM | 0.35% of 360,000 active | AID 602229;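 active = inhibition above the mean of all tested compounds plus 3 SD, cut at about 70% in these data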;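 also: higher means lower luciferase signal from less NR2E3 corepressor binding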
# Vif imaging – HIV Vif inhibition. HEK293T cells, Vif self-association by quenched fluorescence, imaging, 24 h. inhibition, % at 7.49 µM. 0.35% of 340,000 active; in the data active = inhibition above about 50%, passing the limit was not always enough
# MT1-MMP act inh – blocks activation of human MT1-MMP; P50281; HT1080 RFP-PRO-GFP cells, GFP/RFP ratio fluorescence, overnight; percent of plate control window, DMSO zero; GFP/RFP ratio change, % at 20 µM; 0.061% of 360,000 active; AID 651647;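 active = GFP/RFP ratio change of at least 30% with cell ATP level not reduced by more than half and red fluorescence within 50% of control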
#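 Assay system – RFP-PRO-GFP reporter HT1080 cells · Compound dosing – single dose of 20 µM compound, 1% DMSO final · Incubation – overnight compound exposure at 37 °C · Measure – GFP/RFP fluorescence ratio · Benchmarks – DMSO wells and RFP-L50D-GFP cells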
# Numbers stand for hits; i = inactive; nt = no result given; ! = not confirmed by another sample.
SMILES,DAGLB inh,HCV core dimer,NR2E3 ag-1,NR2E3 ag-2,Vif imaging,MT1-MMP act inh
CCC(=O)N(C)C[C@H]1Oc2ncc(C#Cc3ccncc3)cc2C(=O)N([C@@H](C)CO)C[C@@H]1C,i,nt,nt,i,i,i
COc1ccccc1CNC(=O)c1cccc(S(=O)(=O)N2CCN(c3ccc(F)cc3)CC2)c1,i,nt,i,i,i,i
Cc1ccc(C)c(N2CCN(S(=O)(=O)c3ccc4[nH]c(=O)ccc4c3)CC2)c1,i,46,i,i,i,i
CC(=O)c1cnc(-c2ccccc2Cl)s1,i,i,i,i,57,i
Cc1cccc(NC(=O)C(=O)NCC2CCCN2S(=O)(=O)c2ccccc2)c1 (stereo unspecified),i,i,i,i,i,i
Cc1ccc(C(=O)COC(=O)c2cc(=O)[nH]c3ccccc23)cc1C,i,i,i,i,66,i
Cc1nn(C)c2ncc(C(=O)c3cc(F)ccc3O)cc12,i,i,i,i,nt,i
O=C1c2cccc3c(N4CCCCC4)ccc(c23)C(=O)N1c1cccc(O)c1,i,i,i,i,185,i
CCCS(=O)(=O)N1CCCC(C(=O)NCCCN2CCN(c3ccccc3F)CC2)C1 (stereo unspecified),i,i,i,i,59,i
C=CCn1c(CSc2ccccc2[N+](=O)[O-])n[nH]c1=S,i,65,i,i,i,i
Nc1ccc(C2=Nc3cccc4cccc(c34)N2)cc1,i,nt,nt,i,i,i
COc1ccc(C(=O)NCc2oc(-c3ccccc3)cc2C(=O)O)cc1,i,i,i,i,61,i
COc1ccc(C(C)(NC(C)=O)c2nc(-c3cc(F)cc(F)c3)cs2)cc1 (stereo unspecified),nt,nt,nt,i,i,i
CC(=O)c1sc(NC(=O)COc2ccc([N+](=O)[O-])cc2)nc1C,i,i,i,i,98,i
CCNC(=O)C1(C)CCCN(Cc2cccc(Oc3ccccc3)c2)C1 (stereo unspecified),nt,nt,nt,i,nt,i
CN(C)S(=O)(=O)c1cccc(C(=O)NC2CCSc3ccccc32)c1 (stereo unspecified),i,i,i,i,99,i
c1ccc(C[n+]2cccc3c4ccccc4ccc32)cc1,i,i,i,i,53,i
O=S(=O)(Nc1cc(Sc2ncn[nH]2)c(O)c2ccccc12)c1ccccc1,nt,nt,nt,103,i,i
COc1cc(OC)cc(-c2sc3ccc(OC)cc3c2-c2ccc(OCCN3CCOCC3)cc2)c1,i,nt,nt,i,61,i
Cc1nc2ccccc2nc(C)c1=NOCc1cccc(Cl)c1,i,i,i,i,i,i
CC[C@H](CO)Oc1cc(NCc2ccc(Cl)c(Cl)c2)c2ncn(C(C)C)c2c1,i,nt,nt,i,i,i
CCN=c1scc(-c2ccc3c(c2)NC(=O)CO3)n1N=C1CCCC1,i,i,i,i,54!,i
CC(=O)NC(c1ccccc1)c1nc(-c2cccc(CO)c2)cs1 (stereo unspecified),nt,nt,nt,i,i,i
CCOc1ccc(C2C(C#N)=C(N)SC(N)=C2C#N)cc1OC,nt,57,i,nt,nt,nt
CCCCN(C=O)c1c(CC)nc2c(OCCOc3ccccc3)cccn12,nt,nt,nt,i,58,i
SMILES,DAGLB inh,HCV core dimer,NR2E3 ag-1,NR2E3 ag-2,Vif imaging,MT1-MMP act inh
COc1ccc(C2=Nc3ccccc3N(C(=O)c3ccc(C(F)(F)F)cc3)C2C(=O)NCc2ccccc2)cc1 (stereo unspecified),nt,nt,nt,nt,nt,i
CC1CC2(CCCC2)Nc2ccc(F)cc21 (stereo unspecified),i,i,i,i,i,i
COc1ccc(OC)c(N)c1,i,i,i,i,i,37
O=C1C=C(OCCF)CC(c2ccc(Br)cc2)O1 (stereo unspecified),nt,nt,nt,nt,nt,i
O=C(Nc1ccc(C(F)(F)F)cc1)C1CCN(S(=O)(=O)c2ccc(N3CCCC3=O)cc2)CC1,i,i,i,i,i,i
Oc1ccc(C[C@H]2CNC(=S)N2CC2CCCN2C[C@H](Cc2ccccc2)N2C[C@H](Cc3ccc(O)cc3)N(CC3CCCCC3)C2=S)cc1 (stereo partly specified),nt,nt,nt,i,i,i
CCOc1ccc(-c2cc(C(=O)NCCCN3CCCC3)c3ccccc3n2)cc1,i,i,i,i,i,i
CN(Cc1c(F)cccc1Cl)C(=O)c1cccc(S(=O)(=O)N2CCN(Cc3ccccc3)CC2)c1,i,nt,nt,i,i,i
